The values below come from ChEMBL document CHEMBL1914305, “Synthesis and structure-activity evaluation of isatin-β-thiosemicarbazones with improved selective activity toward multidrug-resistant cells expressing P-glycoprotein” (J Med Chem, 2011).

Series [1] relates to NIH3T3. As to the kind of experiment: Cytotoxicity against mouse NIH/3T3 cells after 72 hrs by MTT assay. The series is classed as cell-based. Conditions: NIH3T3, 72 h. The gist of the method:
(§1)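 Grown in DMEM with 10% FBS. MTT assay: 4000 cells/well, 24 h settling, serial dilutions of drug, 72 h at 37 °C in 5% CO2. MTT in IMDM 4 h, then acidified ethanol 15 min, A570 with 690 nm background. IC50 is the concentration reducing absorbance to 50% of untreated control. Three experiments in triplicate. KB-V1-R comes from KB-V1 grown long-term drug-free.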

In series [2] the test system is NIH3T3. As to the kind of experiment: Cytotoxicity against mouse NIH/3T3 cells transfected with wild-type P-gp G185 after 72 hrs by MTT assay. The series is classed as functional, cell-based. Conditions: NIH3T3, 72 h. Summed up: as §1
(In general: Formazan colour is commonly taken as a measure of viable cells.)

Series [3] concerns LLC-PK1. Description: Cytotoxicity against pig LLC-PK1 cells after 72 hrs by MTT assay. Conditions: Sus scrofa, LLC-PK1, 72 h. Type of series: cell-based. The gist of the method:
(§2)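 LLC-PK1 empty-vector lines grown in M199 with 10% FBS; transfected lines also in 0.5 mg/mL G418. MTT assay: 4000 cells/well for 24 h, then serially diluted drug for 72 h at 37 °C, 5% CO2. MTT 4 h, acidified ethanol, A570 minus 690 nm. IC50 is 50% of untreated absorbance. Triplicate wells, three experiments.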

The test system of series [4] is OVCAR-8. Description: Cytotoxicity against human OVCAR8 cells after 72 hrs by MTT assay. Conditions: OVCAR-8, 72 h. The series is classed as functional, cell-based. Summed up:
(§3)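 Lines grown in RPMI with 10% FBS and 2 mM L-glutamine. MTT assay: 4000 cells/well attached 24 h before serially diluted drug, then 72 h exposure at 37 °C, 5% CO2. MTT in IMDM 4 h, lysis in acidified ethanol 15 min, absorbance 570 nm minus 690 nm. IC50 is the concentration halving untreated absorbance. Three independent experiments, each in triplicate.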

Series [5] can be described thus: Cytotoxicity against adriamycin-selected human MES-SA cells after 72 hrs by MTT assay. The series is classed as functional, cell-based. The gist of the method: (§4)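 MES-SA and MES-SA/Dx5 lines kept in McCoy's 5A with 10% FBS. MTT assay: seeded at 4000 cells/well for 24 h, serial drug dilutions, 72 h at 37 °C and 5% CO2. MTT 4 h, acidified ethanol lysis, A570 corrected at 690 nm. IC50 is 50% absorbance versus untreated wells. Three separate experiments in triplicate.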

Series [6] is described as follows: Cytotoxicity against human MES-SA cells after 72 hrs by MTT assay. The series is classed as functional, cell-based. The gist of the method:
as §4

Series [7] has as its system HEK293. Description: Cytotoxicity against human HEK293 cells transfected with plasmid expressing MDR1 after 72 hrs by MTT assay. Type of series: functional, cell-based. Conditions: HEK293, 72 h. Summed up:
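ABCB1-transfected HEK293 grown in DMEM with 10% FBS and 1 mg/mL G418. MTT assay: 4000 cells/well for 24 h, serial drug dilutions, 72 h at 37 °C, 5% CO2. MTT 4 h, acidified ethanol lysis, A570 corrected at 690 nm. IC50 at 50% of untreated absorbance. Three experiments in triplicate.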

The nature of series [8]: Cytotoxicity against vinblastine-selected human KBV1 cells after 72 hrs by MTT assay. The series is classed as functional, cell-based. Conditions: KB-V1, 72 h. Summed up: as §1
Series [9] concerns SW-620. As to the kind of experiment: Cytotoxicity against human SW620 cells after 72 hrs by MTT assay. The series is classed as functional, cell-based. As to conditions: SW-620, 72 h. The gist of the method:
as §3

Series [10] deals with NIH3T3. As to the kind of experiment: Cytotoxicity against 2.4 ug/mL vincristine selected mouse NIH/3T3 cells transfected with P-gp Ser to Asp phosphorylation mutant after 72 hrs by MTT assay. The series is classed as functional, cell-based. Conditions: NIH3T3, 72 h. The gist of the method:
as §1

Series [11] has as its system NIH3T3. Description: Cytotoxicity against mouse NIH/3T3 cells transfected with wild type p-glycoprotein ABCB1 selected at 600 ug/ml vincristine after 72 hrs by MTT assay. The series is classed as functional, cell-based. As to conditions: NIH3T3, 72 h, in the assay text read “600 ng/ml” for “600 ug/ml”. Summed up: as §1
For series [12], the system named is CHO. As to the kind of experiment: Cytotoxicity against CHO cells after 72 hrs by MTT assay. The series is classed as cell-based. As to conditions: Cricetulus griseus. Summed up: (§5)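 CHO and colchicine-selected C5 cells kept in AlphaMEM with 10% FBS. MTT assay: 4000 cells/well settled 24 h, then serially diluted drug added. Incubated 72 h at 37 °C, 5% CO2. MTT in IMDM for 4 h, then acidified ethanol lysis for 15 min. Read A570, background-corrected at 690 nm. IC50 is the concentration giving 50% of untreated absorbance. Three experiments, each in triplicate.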

In series [13] the test system is NCI/ADR-RES. Description: Cytotoxicity against adriamycin-selected human NCI/ADR-RES cells after 72 hrs by MTT assay. The series is classed as functional, cell-based. The gist of the method:
as §3

Series [14] deals with SW-620. Description: Cytotoxicity against human SW620 cells selected at 20 ng/mL adriamycin after 72 hrs by MTT assay. The series is classed as functional, cell-based. Conditions: SW-620, 72 h. The gist of the method: as §3
Series [15] deals with LLC-PK1. Description: Cytotoxicity against pig LLC-PK1 cells transfected with empty vector after 72 hrs by MTT assay. The series is classed as cell-based. As to conditions: Sus scrofa, LLC-PK1, 72 h. The gist of the method: as §2
The nature of series [16]: Cytotoxicity against human Ew36 cells after 72 hrs by MTT assay. Type of series: functional, cell-based. As to conditions: Ew36, 72 h. The gist of the method:
as §3

Series [17] has as its system NIH3T3. As to the kind of experiment: Cytotoxicity against mouse NIH/3T3 cells selected at 30 ug/ml vincristine after 72 hrs by MTT assay. Conditions: NIH3T3, 72 h, in the assay text read “30 ng/ml” for “30 ug/ml”. The series is classed as functional, cell-based. Summed up:
as §1

A short description of series [18]: Cytotoxicity against human Ew36 cells selected at 120 ng/mL vincristine after 72 hrs by MTT assay. Type of series: functional, cell-based. Conditions: Ew36, 72 h. The gist of the method: as §3
For series [19], the system named is CHO. As to the kind of experiment: Cytotoxicity against CHO cells selected at 1 ug/mL colchicine after 72 hrs by MTT assay. Type of series: functional, cell-based. Conditions: Cricetulus griseus. The gist of the method: as §5
The subject of series [20] is HEK293. Description: Cytotoxicity against human HEK293 cells after 72 hrs by MTT assay. As to conditions: HEK293, 72 h. Type of series: functional, cell-based. Summed up: as §1
Series [21] deals with NIH3T3. As to the kind of experiment: Cytotoxicity against mouse NIH/3T3 cells selected at 1 ug/mL colchicine after 72 hrs by MTT assay. The series is classed as functional, cell-based. Conditions: NIH3T3, 72 h. The gist of the method: as §1
A short description of series [22]: Cytotoxicity against doxorubicin-selected human ZR-75B cells after 72 hrs by MTT assay. Type of series: functional, cell-based. Summed up:
as §3

Series [23] can be described thus: Cytotoxicity against human KB-3-1 cells after 72 hrs by MTT assay. The series is classed as functional, cell-based. Conditions: KB 3-1, 72 h. Summed up:
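Grown in DMEM with 10% FBS. MTT assay: 4000 cells/well, 24 h settling, serial dilutions of drug, 72 h at 37 °C in 5% CO2. MTT in IMDM 4 h, then acidified ethanol 15 min, A570 with 690 nm background. Three experiments in triplicate. KB-V1-R comes from KB-V1 grown long-term drug-free.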

Series [24] can be described thus: Selectivity ratio of IC50 for pig LLC-PK1 cells transfected with empty vector to IC50 for pig LLC-PK1 cells. As to conditions: read-out: Ratio IC50. Type of series: ADME, cell-based, Sus scrofa. Summed up:
(§6)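 Selectivity ratio: IC50 in the parental or empty-vector cells divided by IC50 in the P-gp-expressing cells (KB-V1, or ABCB1-transfected LLC-PK1). MTT assay: 4000 cells/well established for 24 h, then 72 h exposure to serially diluted drug at 37 °C, 5% CO2. MTT for 4 h, acidified ethanol lysis, A570 corrected at A690. IC50 is the concentration giving 50% of untreated absorbance, from at least three experiments.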

Series [25] can be described thus: Selectivity ratio of IC50 for human KB-3-1 cells to IC50 for human KBV1 cells selected at 1 ug/mL vinblastine. The series is classed as functional. The gist of the method: as §6
The subject of series [26] is KB-V1. Description: Cytotoxicity against P-gp expressing human KBV1 cells after 72 hrs by MTT assay in presence of 4 uM P-gp substrate Rh123. The series is classed as functional, cell-based.
The test system of series [27] is NCI-H460. As to the kind of experiment: Cytotoxicity against ABCG2-expressing human H460 cells at 10 uM after 72 hrs by MTT assay. The series is classed as functional, cell-based.
For series [28], the system named is NCI-H460. As to the kind of experiment: Cytotoxicity against ABCG2-expressing human H460 cells at 10 to 20 uM after 72 hrs by MTT assay in presence of ABCG2 substrate 5 uM mitoxantrone. The series is classed as functional, cell-based.
Series [29] in a line: Cytotoxicity against P-gp-negative human KB-3-1 cells after 72 hrs by MTT assay in presence of 100 nM TQR. Conditions: KB 3-1, 72 h.
Series [30] in a line: Cytotoxicity against P-gp expressing human KBV1 revertant cells after 72 hrs by MTT assay. The series is classed as functional, cell-based. Conditions: KB-V1, 72 h, in the assay text read “P-gp-negative” for “P-gp expressing”. Summed up: as §1
Series [31] is described as follows: Aqueous solubility of the compound. The series is classed as physicochemical. Conditions: buffer.
Series [32] is described as follows: Cytotoxicity against P-gp expressing human KBV1 cells after 72 hrs by MTT assay in presence of 100 nM TQR. Conditions: KB-V1, 72 h.

The structures appear in SMILES notation. In brackets after ≈: the same amount, converted by molar mass. Activity calls are given as the source filed them. No cut-off for these calls is given here.

For the molecule `COc1cccc2c1C(=O)c1c(O)c3c(c(O)c1C2=O)C[C@@](O)(C(=O)CO)C[C@@H]3O[C@H]1C[C@H](N)[C@H](O)[C@H](C)O1` [DOXORUBICIN], the half-maximal inhibitory concentration (IC50) (in general, the concentration that inhibits the measured activity by half) in series [1] worked out at 50 nM; in series [2] it was 380 nM; in series [3] it was 19700 nM; in series [4], 140 nM; in [5], 870 nM; in series [6], 30 nM. For the same molecule, the IC50 in series [7] came out at 420 nM; in [8], 4700 nM; in series [9], 10 nM; in series [10], 17500 nM; in series [11], 690 nM; in series [12], 80 nM. For the same molecule, the half-inhibitory concentration (IC50) is 9300 nM in series [13]; 240 nM in series [14]; 200 nM in series [15]; 10 nM in series [16]; 80 nM in series [17]; 240 nM in series [18]. Moreover, the IC50 turned out to be 9700 nM in series [19], 10 nM in [20], 1580 nM in series [21] and 2020 nM in [22].

For the molecule `CC(C)(C)c1ccc(NC(=S)N/N=C2\C(=O)Nc3ccccc32)cc1`, the concentration for half-maximal inhibition (IC50) in series [23] was 8130 nM; in series [3], 2890 nM; in series [8], 710 nM; in [15], 29300 nM; in [29], 14300 nM; in series [30], 6500 nM. The IC50 in series [32] is 8410 nM. In addition, in [24], the selectivity ratio turned out to be 10.1. Besides, the “Ratio IC50” value in series [25] is 14.8. In addition, the result in [26], in [27] and in [28] was Active. In addition, the solubility – broadly, how much of the substance goes into solution per volume – in series [31] was found to be 0.8 µg/mL (≈ 2.27 µM).
